{
  "source": "ChEMBL document CHEMBL5236619",
  "about": "“Design and Optimization of 1H-1,2,3-Triazole-4-carboxamides as Novel, Potent, and Selective Inverse Agonists and Antagonists of PXR” (J Med Chem, 2022)",
  "key": {"[1]": {"biological_target": "T1, Vitamin D3 receptor (Homo sapiens) (UniProt P11473)", "T1 sequence (whole entry)": "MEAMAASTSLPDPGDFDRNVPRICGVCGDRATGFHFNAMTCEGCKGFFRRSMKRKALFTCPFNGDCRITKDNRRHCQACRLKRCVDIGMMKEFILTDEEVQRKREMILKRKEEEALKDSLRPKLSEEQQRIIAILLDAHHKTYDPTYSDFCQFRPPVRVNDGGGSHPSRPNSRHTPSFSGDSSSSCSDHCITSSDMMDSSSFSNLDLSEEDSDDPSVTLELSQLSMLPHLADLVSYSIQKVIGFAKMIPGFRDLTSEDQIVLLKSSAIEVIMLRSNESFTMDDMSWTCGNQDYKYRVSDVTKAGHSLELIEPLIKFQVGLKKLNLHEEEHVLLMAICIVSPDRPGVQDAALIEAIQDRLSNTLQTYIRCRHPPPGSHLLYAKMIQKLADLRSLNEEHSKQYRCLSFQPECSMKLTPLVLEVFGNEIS", "test": "Effect on VDR activity in GeneBLAzer VDR-UAS-bla HEK 293T cells by fluorescence based analysis", "type": "cell-based", "method_in_brief": "(§1)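 Run in agonistic mode (compound alone) or antagonistic mode (compound plus an agonist). Each concentration tested in quadruplicate, at least three times. % activation or % inhibition plotted against concentration, with EC50 or IC50 derived from a sigmoidal dose–response fit.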"}, "[2]": {"biological_target": "T2, Oxysterols receptor LXR-alpha (Homo sapiens) (UniProt Q13133)", "T2 sequence (whole entry)": "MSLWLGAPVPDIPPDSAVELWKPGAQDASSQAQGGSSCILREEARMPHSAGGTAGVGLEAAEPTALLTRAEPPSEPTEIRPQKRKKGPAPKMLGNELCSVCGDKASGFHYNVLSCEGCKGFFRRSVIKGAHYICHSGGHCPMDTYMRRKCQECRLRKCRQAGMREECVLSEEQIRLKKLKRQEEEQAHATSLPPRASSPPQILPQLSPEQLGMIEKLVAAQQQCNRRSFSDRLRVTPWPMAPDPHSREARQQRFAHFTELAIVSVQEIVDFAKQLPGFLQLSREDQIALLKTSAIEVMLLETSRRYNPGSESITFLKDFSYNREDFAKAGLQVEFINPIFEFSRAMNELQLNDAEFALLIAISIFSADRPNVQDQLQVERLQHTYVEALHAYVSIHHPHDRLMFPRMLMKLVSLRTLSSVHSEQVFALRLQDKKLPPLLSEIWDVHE", "test": "Effect on LXRalpha activity in GeneBLAzer LXRalpha-UAS-bla HEK 293T cells by fluorescence based analysis", "type": "cell-based", "method_in_brief": "as §1"}, "[3]": {"test_system": "HEK-293T", "test": "Cytotoxicity against HEK293T cells assessed as reduction in cell viability measured after 24 to 72 hrs by celltiter-glo luminescent cell viability assay", "type": "toxicity, cell-based", "settings": "human, time 24-72 hrs", "method_in_brief": "(§2)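 Cells seeded at 2,500 per well for 1-day or 5,000 per well for 3-day exposure. Viability read by CellTiter-Glo luminescence. Staurosporine (56 μM) set as 100% cytotoxicity. Each concentration run in quadruplicate, at least three times. % cytotoxicity plotted and fitted to a sigmoidal dose–response curve. Means and SDs from three independent experiments.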"}, "[4]": {"test_system": "HepaRG", "test": "Cytotoxicity against human HepaRG cells assessed as reduction in cell viability measured after 24 to 72 hrs by celltiter-glo luminescent cell viability assay", "type": "toxicity, cell-based", "settings": "time 24-72 hrs", "method_in_brief": "as §2"}, "[5]": {"biological_target": "T3, Nuclear receptor subfamily 1 group I member 2 (Homo sapiens, UniProt O75469)", "T3 sequence (O75469 whole entry)": "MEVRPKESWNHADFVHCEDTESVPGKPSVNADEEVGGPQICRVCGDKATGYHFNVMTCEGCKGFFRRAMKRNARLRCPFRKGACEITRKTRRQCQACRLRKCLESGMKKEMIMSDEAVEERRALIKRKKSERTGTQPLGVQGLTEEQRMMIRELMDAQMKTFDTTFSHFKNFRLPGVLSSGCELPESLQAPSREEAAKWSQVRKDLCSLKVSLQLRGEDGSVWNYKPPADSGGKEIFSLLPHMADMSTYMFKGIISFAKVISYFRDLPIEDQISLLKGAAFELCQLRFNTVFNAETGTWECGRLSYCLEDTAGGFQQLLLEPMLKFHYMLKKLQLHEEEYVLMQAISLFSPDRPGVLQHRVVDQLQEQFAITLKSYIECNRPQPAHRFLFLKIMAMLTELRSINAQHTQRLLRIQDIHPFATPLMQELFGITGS", "test": "Agonist activity at human PXR in human HepG2 cells co-expressing luciferase gene under control of CYP3A4 promoter assessed as transcriptional activation at 30 uM incubated for 24 hrs by luminescence based analysis", "type": "cell-based", "settings": "hepg2, 24 h"}, "[6]": {"test_system": "HepG2", "test": "Effect on CAR activity in human HepG2 cells co-expressing luciferase gene under control of CYP3A4 promoter by luciferase reporter assay", "type": "cell-based"}, "[7]": {"biological_target": "T4, PXR (NR1I2) (Homo sapiens, UniProt O75469)", "T4 sequence (O75469 whole entry)": "T3 sequence (O75469 whole entry)", "test": "Inverse agonist activity at human PXR in human HepG2 cells co-expressing luciferase gene under control of CYP3A4 promoter assessed as inhibition in receptor basal activity at 10 uM incubated for 24 hrs by luminescence based analysis relative to control", "type": "cell-based"}, "[8]": {"biological_target": "T5, PXR (NR1I2) ligand binding domain (Homo sapiens, UniProt O75469)", "T5 sequence (O75469 whole entry)": "T3 sequence (O75469 whole entry)", "test": "Inhibition of BODIPY FL vindoline binding to recombinant human GST-tagged PXR LBD (111 to 434 residues) expressed in baculovirus infected insect cells at 10 uM incubated for 1 mins under shaking condition followed by 60 mins under dark condition by TR-FRET assay relative to control", "settings": "probe BODIPY FL vindoline, time 61 min"}, "[9]": {"test_system": "HepG2", "test": "Cytotoxicity against human HepG2 cells assessed as reduction in cell viability measured after 24 to 72 hrs by celltiter-glo luminescent cell viability assay", "type": "toxicity, cell-based", "settings": "time 24-72 hrs", "method_in_brief": "as §2"}, "[10]": {"test": "Cytotoxicity against […] Hepa1-6 cells assessed as reduction in cell viability measured after 24 to 72 hrs by celltiter-glo luminescent cell viability assay", "type": "toxicity, cell-based", "settings": "time 24-72 hrs", "method_in_brief": "as §2"}, "[11]": {"biological_target": "T6, Bile acid receptor (Homo sapiens) (UniProt Q96RI1)", "T6 sequence (whole entry)": "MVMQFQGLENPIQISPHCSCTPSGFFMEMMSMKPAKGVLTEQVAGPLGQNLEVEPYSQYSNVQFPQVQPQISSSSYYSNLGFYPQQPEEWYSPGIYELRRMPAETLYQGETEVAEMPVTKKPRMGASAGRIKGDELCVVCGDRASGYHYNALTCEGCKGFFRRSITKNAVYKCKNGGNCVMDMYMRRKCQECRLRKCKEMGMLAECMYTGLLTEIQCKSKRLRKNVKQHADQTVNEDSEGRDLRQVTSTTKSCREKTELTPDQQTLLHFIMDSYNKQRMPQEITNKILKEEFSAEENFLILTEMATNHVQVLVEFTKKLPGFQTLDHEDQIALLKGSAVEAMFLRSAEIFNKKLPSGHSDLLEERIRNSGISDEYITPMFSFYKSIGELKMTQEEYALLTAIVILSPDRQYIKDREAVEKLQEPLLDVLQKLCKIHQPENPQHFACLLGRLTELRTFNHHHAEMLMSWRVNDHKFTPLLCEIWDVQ", "test": "Effect on FXR activity in GeneBLAzer FXR-UAS-bla HEK 293T cells by fluorescence based analysis", "type": "cell-based", "method_in_brief": "as §1"}, "[12]": {"biological_target": "T7, Nuclear receptor subfamily 1 group I member 2 (Mus musculus, UniProt O54915)", "T7 sequence (O54915 whole entry)": "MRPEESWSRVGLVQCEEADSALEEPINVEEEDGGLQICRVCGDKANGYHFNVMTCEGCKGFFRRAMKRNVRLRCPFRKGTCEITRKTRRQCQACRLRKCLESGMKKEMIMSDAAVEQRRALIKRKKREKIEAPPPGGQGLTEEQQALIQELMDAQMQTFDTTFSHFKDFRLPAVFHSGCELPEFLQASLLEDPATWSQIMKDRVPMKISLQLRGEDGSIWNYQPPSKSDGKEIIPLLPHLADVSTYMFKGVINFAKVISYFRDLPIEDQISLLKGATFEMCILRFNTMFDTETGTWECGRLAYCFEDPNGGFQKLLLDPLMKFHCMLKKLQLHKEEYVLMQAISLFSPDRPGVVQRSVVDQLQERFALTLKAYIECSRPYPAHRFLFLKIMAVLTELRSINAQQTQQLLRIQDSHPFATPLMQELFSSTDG", "test": "Effect on mouse PXR activity by luciferase reporter assay", "method_in_brief": "as §1"}},
  "note": "Activity calls are given as the source filed them. The calls are words filed in the database; no cut-off is given here.",
  "data": [
    {"smiles": "CCC[C@H](C)Oc1ccc(C(C)(C)C)cc1NC(=O)c1nnn(-c2cc(OC)ccc2OC)c1C", "values": [
      {"measurement": "Activity", "setting": "[1]", "result": "inactive"},
      {"measurement": "Activity", "setting": "[2]", "result": "inactive"},
      {"measurement": "Activity", "setting": "[3]", "result": "Non-Toxic"},
      {"measurement": "Activity", "setting": "[4]", "result": "Non-Toxic"},
      {"measurement": "Activity", "setting": "[5]", "result": "Not Active"},
      {"measurement": "Activity", "setting": "[6]", "result": "inactive"},
      {"measurement": "inhibition at 24 h, 10 µM", "setting": "[7]", "result": 125, "unit": "%"},
      {"measurement": "inhibition at 1.017 h, 10 µM", "setting": "[8]", "result": 87, "unit": "%"},
      {"measurement": "Activity", "setting": "[9]", "result": "Non-Toxic"},
      {"measurement": "Activity", "setting": "[10]", "result": "Non-Toxic"},
      {"measurement": "Activity", "setting": "[11]", "result": "inactive"},
      {"measurement": "Activity", "setting": "[12]", "result": "Not Active"}
    ]}
  ]
}
